Series [1] addresses T1, Arachidonate 5-lipoxygenase-activating protein (Homo sapiens) (UniProt P20292).
T1 sequence (whole entry): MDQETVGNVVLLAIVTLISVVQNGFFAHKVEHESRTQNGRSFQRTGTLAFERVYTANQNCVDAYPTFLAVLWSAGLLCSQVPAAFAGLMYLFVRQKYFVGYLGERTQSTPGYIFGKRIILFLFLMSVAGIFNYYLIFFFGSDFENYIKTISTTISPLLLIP
In words: Inhibition of FLAP in human whole blood assessed as reduction in calcium ionophore-stimulated LTB4 production preincubated for 4 hrs followed by calcium ionophore stimulation and measured after 20 mins by EIA. It counts as tissue-based. The gist of the method:
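Fresh human whole blood was incubated with compound for 4 h, then stimulated with calcium ionophore, and LTB4 production was measured as the 5-LO pathway read-out. IC50 was also converted to a free value: IC50 × (Fu/100), where Fu = 100 − human plasma protein binding (%).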

Another series has as its system THP-1. Kind of series: Cytotoxicity against human THP1 cells assessed as reduction in cell viability measured after 48 hrs by resazurin assay. As to conditions: THP-1, 48 h. In kind it is cell-based.
Series [2] deals with T2, Prostaglandin G/H synthase 2 (Homo sapiens) (UniProt P35354).
T2 sequence (whole entry): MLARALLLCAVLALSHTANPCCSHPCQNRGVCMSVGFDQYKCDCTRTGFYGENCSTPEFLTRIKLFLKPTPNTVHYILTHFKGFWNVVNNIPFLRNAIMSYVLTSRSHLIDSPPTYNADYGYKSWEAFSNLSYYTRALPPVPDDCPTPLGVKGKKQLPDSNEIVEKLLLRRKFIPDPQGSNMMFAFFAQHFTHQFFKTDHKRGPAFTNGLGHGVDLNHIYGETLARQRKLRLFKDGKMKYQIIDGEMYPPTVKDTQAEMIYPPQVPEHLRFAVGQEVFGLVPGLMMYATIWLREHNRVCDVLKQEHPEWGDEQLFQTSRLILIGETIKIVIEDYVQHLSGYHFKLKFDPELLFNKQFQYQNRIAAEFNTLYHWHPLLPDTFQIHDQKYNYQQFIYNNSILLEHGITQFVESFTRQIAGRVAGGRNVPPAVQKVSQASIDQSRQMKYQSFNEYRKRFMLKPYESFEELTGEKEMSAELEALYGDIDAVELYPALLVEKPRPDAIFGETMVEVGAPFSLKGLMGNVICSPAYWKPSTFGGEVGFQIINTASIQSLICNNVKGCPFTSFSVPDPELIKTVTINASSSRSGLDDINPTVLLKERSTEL
Kind of series: Activity at COX2 in human whole blood assessed as effect on LPS-induced PGE2 production preincubated for 15 mins followed by LPS-stimulation and measured after overnight incubation by EIA. It counts as tissue-based.

In another series the test system is HepG2. In words: Cytotoxicity against human HepG2 cells assessed as reduction in ATP depletion in presence of glucose/galactose. In kind it is cell-based.
Series [3] addresses Prostaglandin G/H synthase 1 (Homo sapiens) (UniProt P23219). In words: Activity at COX1 in human whole blood assessed as effect on […] production by EIA. It counts as tissue-based.
Series [4] addresses T3, Arachidonate 5-lipoxygenase-activating protein (Homo sapiens, UniProt P20292).
T3 sequence (P20292 whole entry): T1 sequence (whole entry)
Kind of series: Inhibition of [3H]MK0591 binding to human FLAP expressed in […] cell membranes measured after 60 to 80 mins by microbeta scintillation counting method.

Series [5] is described as follows: Octanol-phosphate buffer partition co-efficient, log D of the compound at pH 7.4 after 2 hrs by LC-MS/MS-based shake flask method. It counts as physicochemical. The gist of the method:
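Distribution between octanol and water at pH 7.4.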

Series [6] can be described thus: Aqueous solubility of the compound in pH 7.4 phosphate buffer measured after 24 hrs by LC-MS/MS-based shake flask method. It counts as physicochemical.
Series [7] is described as follows: Intrinsic clearance in human hepatocytes assessed per million cells at 1 uM measured after 2 to 60 mins by LC-MS/MS analysis. It counts as ADME, cell-based, Hepatocyte. The note with it: read-out: CLH.
Series [8] can be described thus: Passive apparent permeability across apical to basolateral side in human Caco2 cells at pH 6.5. It counts as ADME, cell-based. The note with it: Caco-2, pH 6.5. The method, boiled down: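 Passive permeability across Caco-2 monolayers, measured in the A to B direction at pH 6.5.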
Background: Passage across Caco-2 layers is used to estimate intestinal permeability.

Series [9] in a line: Mutagenicity in Salmonella typhimurium TA100 in absence of rat S9 fraction by Ames test. In kind it is toxicity. The note with it: salmonella enterica subsp. enterica serovar typhimurium. The gist of the method:
(§1)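 Ames bacterial mutagenicity test in S. typhimurium TA98 and TA100. Run with and without metabolic activation by rat S9 fraction.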
(In general: The Ames test uses bacterial strains that need an amino acid and regain growth without it when mutated back.)

Series [10] in a line: Intrinsic clearance in rat hepatocytes assessed per million cells at 1 uM measured after 2 to 60 mins by LC-MS/MS analysis. It counts as ADME, cell-based, Hepatocyte. As to conditions: read-out: CLH. The gist of the method: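 Rat hepatocyte incubation of the compound; intrinsic clearance measured after incubation.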
Series [11] can be described thus: Mutagenicity in Salmonella typhimurium TA98 in absence of rat S9 fraction by Ames test. In kind it is toxicity. As to conditions: salmonella enterica subsp. enterica serovar typhimurium. The method, boiled down:
as §1

Series [12] can be described thus: Mutagenicity in Salmonella typhimurium TA100 in presence of rat S9 fraction by Ames test. It counts as toxicity, subcellular. The note with it: salmonella enterica subsp. enterica serovar typhimurium. The method, boiled down: as §1
The nature of series [13]: Mutagenicity in Salmonella typhimurium TA98 in presence of rat S9 fraction by Ames test. The note with it: salmonella enterica subsp. enterica serovar typhimurium. In kind it is toxicity, subcellular. The method, boiled down: as §1

In brackets after ≈: the same amount, converted by molar mass. Activity calls are given as the source filed them. The rule behind the calls is not given here. Bounds are passed on as bounds.

Chain of Prostaglandin G/H synthase 1 (Homo sapiens) (P23219 whole entry): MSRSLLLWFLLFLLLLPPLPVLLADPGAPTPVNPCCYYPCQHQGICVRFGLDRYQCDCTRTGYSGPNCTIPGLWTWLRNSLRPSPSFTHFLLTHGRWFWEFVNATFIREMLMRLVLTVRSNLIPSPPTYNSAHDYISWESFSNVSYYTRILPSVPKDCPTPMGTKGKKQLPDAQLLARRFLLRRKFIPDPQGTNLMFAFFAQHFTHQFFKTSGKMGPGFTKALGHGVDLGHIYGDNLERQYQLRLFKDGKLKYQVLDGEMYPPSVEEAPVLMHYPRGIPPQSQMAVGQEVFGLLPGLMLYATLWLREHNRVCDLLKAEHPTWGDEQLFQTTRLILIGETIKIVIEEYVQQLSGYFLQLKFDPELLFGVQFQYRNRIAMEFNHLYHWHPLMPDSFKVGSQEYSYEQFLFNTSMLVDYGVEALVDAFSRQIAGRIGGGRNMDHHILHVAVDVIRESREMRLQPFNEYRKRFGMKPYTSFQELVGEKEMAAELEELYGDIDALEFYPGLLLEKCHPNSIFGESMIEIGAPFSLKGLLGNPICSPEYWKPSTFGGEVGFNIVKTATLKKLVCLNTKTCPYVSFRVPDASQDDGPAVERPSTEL

`Cc1cc(-c2ccc(C(=O)[C@@H]3CCCC[C@H]3C(=O)Nc3cn(C)nc3C(N)=O)cc2)[nH]n1`: the fIC50 in [1] was found to be 22 nM.

As for `Cc1cc(-c2ccc(C(=O)[C@@H]3CCCC[C@H]3C(=O)Nc3cnn(C)c3S(N)(=O)=O)cc2)n[nH]1`, the fIC50 in series [1] was 6.5 nM. In addition, the half-inhibitory concentration (IC50) in the series with THP-1 and with HepG2 was greater than 250000 nM each time. Also, the outcome in series [2] and in series [3] was inactive.

In turn, `Cc1cc(-c2ccc(C(=O)[C@@H]3CCCC[C@H]3C(=O)Nc3cnn(CC(N)=O)c3)cc2)[nH]n1` came in with a 50% inhibitory concentration (IC50) in [4] of 241 nM. In [1], the fIC50 turned out to be 487 nM. This compound gave a logD at 2 h in series [5] of 2.1. In series [6], this compound had a thermodynamic solubility at 24 h of 496 µM (≈ 216 µg/mL).

As to `Cc1cc(-c2ccc(C(=O)[C@@H]3CCCC[C@H]3C(=O)Nc3cnn(C)c3C(=O)O)cc2)[nH]n1`, the IC50 in series [4] was 17 nM. Also, the fIC50 in series [1] is 570 nM. In addition, the hepatocyte CLint at 1 µM in series [7] amounted to 3.2 µL/min/1e6 cells. In addition, the logD at 2 h in series [5] was 0.2. The same compound gave a solubility (thermodynamic) at 24 h in series [6] of 599 µM (≈ 261 µg/mL). The apparent permeability from apical to basolateral (Papp A→B) in [8] was found to be 0.21 ×10⁻⁶ cm/s.

In the case of `Cc1cc(-c2ccc(C(=O)[C@@H]3CCCC[C@H]3C(=O)Nc3cnn(C)c3C(N)=O)cc2)[nH]n1`, the Activity entry in series [9], in [11], in series [12] and in [13] was “Toxic” throughout. Further, the fIC50 in series [1] was found to be 13 nM. The figures for the hepatocyte CLint at 1 µM in [7] and in series [10] were 3 µL/min/1e6 cells and 6.5 µL/min/1e6 cells, respectively. For the same compound, the pH-dependent lipophilicity (logD) at 2 h in series [5] worked out at 2.6. Besides, in [6], the solubility (thermodynamic) at 24 h turned out to be 475 µM (≈ 206 µg/mL). In addition, the Papp A→B in [8] amounted to 2.6 ×10⁻⁶ cm/s.

As for `CCn1ncc(NC(=O)[C@@H]2CCCC[C@H]2C(=O)c2ccc(-c3cc(C)n[nH]3)cc2)c1C(N)=O`, the Activity result in [9], in [11], in series [12] and in [13] was “Toxic” each time. The fIC50 in series [1] is 16 nM. For the same compound, the hepatocyte CLint at 1 µM is 4.9 µL/min/1e6 cells in series [7] and 8.6 µL/min/1e6 cells in series [10]. In series [5], this compound returned a logD at 2 h of 2.9. The compound also registered a solubility (thermodynamic) at 24 h in [6] of 329 µM (≈ 148 µg/mL). Moreover, the Papp A→B in series [8] was found to be 9.2 ×10⁻⁶ cm/s.

Compound `Cc1cc(-c2ccc(C(=O)[C@@H]3CCCC[C@H]3C(=O)Nc3cnn(C)c3C(=O)NO)cc2)[nH]n1` returned an IC50 in series [4] of 47 nM. Moreover, in series [5], the logD at 2 h stood at 2.1. This compound came in with a thermodynamic solubility at 24 h in series [6] of 224 µM (≈ 101 µg/mL).

With `Cc1cc(-c2ccc(C(=O)[C@@H]3CCCC[C@H]3C(=O)Nc3c(C)nn(C)c3C(N)=O)cc2)n[nH]1`, the Activity entry in [9], in series [11], in series [12] and in series [13] was “Toxic” throughout. Further, the concentration for half-maximal inhibition (IC50) in series [4] amounted to 101 nM. The fIC50 in [1] worked out at 8 nM. Further, the hepatocyte CLint at 1 µM in [7] is less than 1 µL/min/1e6 cells; in series [10] it was 5.7 µL/min/1e6 cells. The compound further yielded a log distribution coefficient (logD) at 2 h in [5] of 2.6. In addition, in series [6], the solubility (thermodynamic) at 24 h amounted to 399 µM (≈ 179 µg/mL). The Papp A→B in [8] was 1.4 ×10⁻⁶ cm/s.

Consider `Cc1cc(-c2ccc(C(=O)[C@@H]3CCCC[C@H]3C(=O)Nc3cn(C)nc3C(N)=O)cc2)n[nH]1`, for which the Activity entry in series [9], in series [11], in series [12] and in series [13] was “Non-Toxic” throughout. The hepatocyte CLint at 1 µM worked out at 12.4 µL/min/1e6 cells in series [7] and 14 µL/min/1e6 cells in series [10]. In addition, the thermodynamic solubility at 24 h in series [6] was determined as 60 µM (≈ 26.1 µg/mL).

As to `Cc1cc(-c2ccc(C(=O)[C@@H]3CCCC[C@H]3C(=O)Nc3c(C(N)=O)n[nH]c3C)cc2)[nH]n1`, the hepatocyte CLint at 1 µM in series [7] was 6.7 µL/min/1e6 cells; in [10], 14.4 µL/min/1e6 cells. In series [5], this compound came in with a logD at 2 h of 2.3. Besides, in series [6], the solubility (thermodynamic) at 24 h is 402 µM (≈ 175 µg/mL). Also, in series [8], the Papp A→B was determined as 0.15 ×10⁻⁶ cm/s.

In the case of `Cc1cc(-c2ccc(C(=O)[C@@H]3CCCC[C@H]3C(=O)Nc3cn(C)nc3C)cc2)n[nH]1`, the Activity result in series [9], in series [11], in series [12] and in series [13] was “Non-Toxic” in each case. The compound also registered an IC50 in series [4] of 59 nM. Further, the fIC50 in series [1] was 7.4 nM. The results for the hepatocyte CLint at 1 µM in series [7] and in series [10] were 4 µL/min/1e6 cells and 12.8 µL/min/1e6 cells, respectively. In addition, the logD at 2 h in series [5] amounted to 3.1. This compound also had a thermodynamic solubility at 24 h in series [6] of 225 µM (≈ 91.2 µg/mL). Further, the apparent permeability from apical to basolateral (Papp A→B) in [8] came to 20.5 ×10⁻⁶ cm/s.

With `Cc1cc(-c2ccc(C(=O)[C@@H]3CCCC[C@H]3C(=O)Nc3c(C(N)=O)n[nH]c3C)cc2)n[nH]1`, in series [1], the fIC50 is 96 nM.

The IC50 is the concentration at which inhibition is half-maximal. For orientation: logD means lipophilicity at a set pH, counting ionised and neutral species. The low end stands for lower lipophilicity, the high end for higher lipophilicity. The thermodynamic solubility is the concentration in solution at equilibrium with solid. Broadly, the Papp A→B is how fast a substance crosses the layer from the apical side.

For the origin of these results see ChEMBL document CHEMBL4393654, “Discovery and Early Clinical Development of an Inhibitor of 5-Lipoxygenase Activating Protein (AZD5718) for Treatment of Coronary Artery Disease” (J Med Chem, 2019).
